# From ChEMBL document CHEMBL4371011, “Pyrrolone Derivatives as Intracellular Allosteric Modulators for Chemokine Receptors: Selective and Dual-Targeting Inhibitors of CC Chemokine Receptors 1 and 2” (J Med Chem, 2018)
# Several values for one entry are separate records, joined by “and”; a condition that tells them apart may be missing. Equal entries are not always repeated. Activity calls are given as the source filed them. The calls are words filed in the database; no cut-off is given here.
# Tests used:
# [1] = target: T1, C-C chemokine receptor type 2 (Homo sapiens, UniProt P41597); assay: Displacement of [3H]-CCR2-RA-[R] from human TEV protease site linked CCR2b expressed in human U20S cell membranes co-expressing Gal4-VP16 transcription factor after 120 mins by scintillation spectrometry
# Target sequence in this assay (P41597 whole entry, the tested form may be a part): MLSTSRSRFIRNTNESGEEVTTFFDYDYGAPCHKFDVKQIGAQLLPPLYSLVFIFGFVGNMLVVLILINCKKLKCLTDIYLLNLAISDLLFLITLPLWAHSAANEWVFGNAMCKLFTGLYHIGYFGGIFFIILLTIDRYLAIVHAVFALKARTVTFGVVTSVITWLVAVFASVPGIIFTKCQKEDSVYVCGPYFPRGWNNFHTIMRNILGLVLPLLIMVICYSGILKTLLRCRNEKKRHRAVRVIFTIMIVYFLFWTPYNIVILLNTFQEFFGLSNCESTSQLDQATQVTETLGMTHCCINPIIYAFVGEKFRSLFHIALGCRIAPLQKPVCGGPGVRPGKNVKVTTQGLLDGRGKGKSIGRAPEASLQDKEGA
# [2] = target: T2, C-C chemokine receptor type 1 (Homo sapiens, UniProt P32246); assay: biochemical
# T2 sequence (P32246 whole entry): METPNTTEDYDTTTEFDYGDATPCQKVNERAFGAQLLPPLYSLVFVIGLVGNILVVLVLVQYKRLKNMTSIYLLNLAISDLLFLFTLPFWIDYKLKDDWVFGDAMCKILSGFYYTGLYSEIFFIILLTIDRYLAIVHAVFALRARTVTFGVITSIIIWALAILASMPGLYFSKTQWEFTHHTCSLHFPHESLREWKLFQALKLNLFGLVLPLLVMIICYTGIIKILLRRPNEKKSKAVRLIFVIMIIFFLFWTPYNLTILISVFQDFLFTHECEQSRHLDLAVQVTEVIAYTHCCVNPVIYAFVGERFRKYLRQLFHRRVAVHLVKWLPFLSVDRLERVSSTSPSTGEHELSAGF
# [3] = target: T1, C-C chemokine receptor type 2; assay: Displacement of [3H]-CCR2-RA-[R] from human TEV protease site linked CCR2b expressed in human U20S cell membranes co-expressing Gal4-VP16 transcription factor at 1 uM after 120 mins by scintillation spectrometry relative to control
# Target sequence in this assay (P41597 whole entry, looked up, the tested form may be a part): as the sequence (P41597 whole entry, the tested form may be a part) above
# [4] = target: T1, C-C chemokine receptor type 2; assay: (§1) Antagonist activity at human TEV protease site linked CCR2b expressed in human U20S cell membranes co-expressing Gal4-VP16 transcription factor assessed as reduction in CCL2-induced G-protein activation preincubated for 30 mins in presence of CCL2 followed by incubation of 90 mins by [35S]GTPgammaS binding assay; assay type: functional
# Outline: (§2)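 Stably transfected U2OS membranes (10 μg; human CCR1 or CCR2b) in 50 mM Tris-HCl pH 7.4 with 5 mM MgCl2, 100 mM NaCl, 1 mM EDTA, 0.05% BSA, 10 μM GDP and 10 μg saponin. Preincubated with graded compound plus 8 nM CCL3 (CCR1) or 20 nM CCL2 (CCR2), then 0.3 nM [35S]GTPγS for 90 min at 25 °C.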
# Target sequence in this assay (P41597 whole entry, the tested form may be a part): as the sequence (P41597 whole entry, the tested form may be a part) above
# [5] = organism: Homo sapiens; assay: Selectivity ratio of IC50 for human TEV protease site linked CCR1 expressed in human U20S cell membranes co-expressing Gal4-VP16 transcription factor to IC50 for human TEV protease site linked CCR2b expressed in human U20S cell membranes co-expressing Gal4-VP16 transcription factor; assay type: cell-based
# [6] = target: T3, C-C chemokine receptor type 1 (Homo sapiens) (UniProt P32246); assay: Inverse agonist activity at human TEV protease site linked CCR1 expressed in human U20S cell membranes co-expressing Gal4-VP16 transcription factor assessed as decrease in basal activity after 90 mins in presence of 1 uM GDP by [35S]GTPgammaS binding assay relative to control; assay type: functional
# T3 sequence (whole entry): T2 sequence (P32246 whole entry)
# Outline: (§3)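 Basal [35S]GTPγS binding on human CCR1 U2OS membranes (10 μg) with saponin, in Tris/MgCl2/NaCl/EDTA/0.05% BSA, pH 7.4, without chemokine. Compound was tested at 100 μM with GDP at 1, 10 or 20 μM. Preincubation was 30 min at 25 °C, then 90 min after adding 0.3 nM [35S]GTPγS. Filtration and scintillation read-out; decrease versus basal.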
# [7] = target: T2, C-C chemokine receptor type 1; assay: as §1, with “CCR1” for “CCR2b”, “CCL3-induced” for “CCL2-induced”, “CCL3” for “CCL2”; assay type: functional; outline: as §2
# [8] = target: T1, C-C chemokine receptor type 2; assay: Inverse agonist activity at human TEV protease site linked CCR2b expressed in human U20S cell membranes co-expressing Gal4-VP16 transcription factor assessed as decrease in basal activity at 100 uM after 90 mins in presence of GDP by [35S]GTPgammaS binding assay relative to control; assay type: functional
# Outline: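 Basal G-protein activation on human CCR2b U2OS membranes (10 μg) plus 10 μg saponin and 10 μM GDP, pH 7.4 Tris buffer with NaCl, EDTA and BSA, no CCL2. Compound preincubated 30 min at 25 °C, then 90 min with 0.3 nM [35S]GTPγS. Bound label measured after filtration; change from basal.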
# Target sequence in this assay (P41597 whole entry, looked up, the tested form may be a part): as the sequence (P41597 whole entry, the tested form may be a part) above
# [9] = target: T3, C-C chemokine receptor type 1 (Homo sapiens); assay: Displacement of [3H]-CCR2-RA-[R] from human TEV protease site linked CCR1 expressed in human U20S cell membranes co-expressing Gal4-VP16 transcription factor at 1 uM after 120 mins by scintillation spectrometry relative to control
# [10] = target: T3, C-C chemokine receptor type 1 (Homo sapiens); assay: Inverse agonist activity at human TEV protease site linked CCR1 expressed in human U20S cell membranes co-expressing Gal4-VP16 transcription factor assessed as decrease in basal activity at 100 uM after 90 mins in presence of 20 uM GDP by [35S]GTPgammaS binding assay relative to control; assay type: functional; outline: as §3
# [11] = target: T3, C-C chemokine receptor type 1 (Homo sapiens); assay: Inverse agonist activity at human TEV protease site linked CCR1 expressed in human U20S cell membranes co-expressing Gal4-VP16 transcription factor assessed as decrease in basal activity at 100 uM after 90 mins in presence of 10 uM GDP by [35S]GTPgammaS binding assay relative to control; assay type: functional; outline: as §3
# [12] = target: T3, C-C chemokine receptor type 1 (Homo sapiens); assay: Inverse agonist activity at human TEV protease site linked CCR1 expressed in human U20S cell membranes co-expressing Gal4-VP16 transcription factor assessed as decrease in basal activity at 100 uM after 90 mins in presence of 1 uM GDP by [35S]GTPgammaS binding assay relative to control; assay type: functional; outline: as §3
SMILES,Ki ([1]; read-out: Ki) [nM],Ki [2],inhibition [3] [%],further results
Cc1ccc(N2C(=O)C(O)=C(C(=O)c3ccccc3)C2C2CCCCC2)cc1 (stereo not drawn),–,77 nM,37,–
CC(=O)C1=C(O)C(=O)N(c2ccc(Br)cc2F)C1c1cccc(Br)c1 (stereo not drawn),216,65 nM,–,–
O=C(C1=C(O)C(=O)N(c2ccc(Br)cc2F)C1C1CCCCC1)C1CC1 (stereo not drawn),15,5 nM,–,IC50 ([4]; read-out: IC50): 330 nM; IC50 ([4]; read-out: pIC50 (converted)): 288 nM; Ratio IC50 [5]: 3; Activity [6]: Active; IC50 ([7]; read-out: IC50): 950 nM; IC50 ([7]; read-out: pIC50 (converted)): 933 nM; Imax [8]: 27%
CC(=O)C1=C(O)C(=O)N(c2ccc(Cl)c(C)c2)C1C1CCCCC1 (stereo not drawn),9,31 nM,–,IC50 ([4]; read-out: IC50): 40 nM; IC50 ([4]; read-out: pIC50 (converted)): 33.9 nM; Ratio IC50 [5]: 48; Ki ([1]; read-out: pKi (converted)): 8.13 nM; inhibition [10]: 25%; Activity [6]: Active; IC50 ([7]; read-out: IC50): 1940 nM; IC50 ([7]; read-out: pIC50 (converted)): 1860 nM; inhibition [11]: 26%; inhibition [12]: 22%
CC(=O)C1=C(O)C(=O)N(c2ccc(C)cc2)C1c1ccc(Cl)cc1 (stereo not drawn),207,67 nM,–,–
CC(=O)C1=C(O)C(=O)N(c2ccc(C)cc2)C1c1cccc(Cl)c1 (stereo not drawn),–,198 nM,19,–
CC(=O)C1=C(O)C(=O)N(c2ccc(C)cc2)C1c1cccc(Br)c1 (stereo not drawn),–,181 nM,19,–
O=C(C1=C(O)C(=O)N(c2ccc(Br)cc2F)C1C1CCCCC1)c1ccccc1 (stereo not drawn),66,28 nM,–,–
COc1ccc(C2C(C(C)=O)=C(O)C(=O)N2c2ccc(C)cc2)cc1 (stereo not drawn),–,541 nM,5,–
CCCCC(=O)C1=C(O)C(=O)N(c2ccc(C)cc2)C1C1CCCCC1 (stereo not drawn),158,31 nM,–,Ki ([1]; read-out: pKi (converted)): 155 nM
COc1cccc(C2C(C(C)=O)=C(O)C(=O)N2c2ccc(C)cc2)c1 (stereo not drawn),–,–,0,inhibition [9]: 28%
CC(=O)C1=C(O)C(=O)N(c2ccc(C)cc2)C1c1cccc(C)c1 (stereo not drawn),–,–,11,inhibition [9]: 47%
CC(=O)C1=C(O)C(=O)N(c2ccc(C)cc2)C1c1ccc(C)cc1 (stereo not drawn),–,195 nM and 198 nM,36,–
O=C(C1=C(O)C(=O)N(c2ccc(Br)cc2F)C1c1cccc(Br)c1)C1CC1 (stereo not drawn),–,50 nM,45,IC50 ([4]; read-out: IC50): 8770 nM; Activity [6]: Active; IC50 ([7]; read-out: IC50): 8640 nM; IC50 ([7]; read-out: pIC50 (converted)): 8510 nM; Imax [8]: 58%
CC(=O)C1=C(O)C(=O)N(c2ccc(Br)cc2F)C1C1CCCCC1 (stereo not drawn),6,–,–,IC50 ([4]; read-out: IC50): 30 nM; Ratio IC50 [5]: 19; Activity [6]: Active; IC50 ([7]; read-out: IC50): 590 nM; IC50 ([7]; read-out: pIC50 (converted)): 550 nM
Cc1ccc(N2C(=O)C(O)=C(C(=O)OC(C)C)C2C2CCCCC2)cc1 (stereo not drawn),–,–,6,inhibition [9]: 36%
CC(=O)C1=C(O)C(=O)N(c2ccc(C)cc2)C1c1ccc(Br)cc1 (stereo not drawn),214,85.1 nM and 87 nM,–,–
CC(=O)C1=C(O)C(=O)N(c2ccc(C)cc2)C1c1ccccc1 (stereo not drawn),–,162 nM,39,–

# Continued, in another order:
Ki ([1]; read-out: Ki) [nM],Ki [2],inhibition [3] [%],SMILES,further results
18,43 nM,–,CC(=O)C1=C(O)C(=O)N(c2ccc(C)c(C)c2)C1C1CCCCC1 (stereo not drawn),–
217,260 nM,–,COc1ccc(N2C(=O)C(O)=C(C(C)=O)C2C2CCCCC2)cc1 (stereo not drawn),Ki ([1]; read-out: pKi (converted)): 214 nM
170,57 nM,–,CC(=O)C1=C(O)C(=O)N(c2ccc(C)cc2)C1C1CCCCCCC1 (stereo not drawn),Ki ([1]; read-out: pKi (converted)): 162 nM
19,38.9 nM and 40 nM,–,CC(=O)C1=C(O)C(=O)N(c2ccc(Cl)cc2)C1C1CCCCC1 (stereo not drawn),–
316,40.7 nM and 42 nM,–,Cc1ccc(N2C(=O)C(O)=C(C(=O)C(C)C)C2C2CCCCC2)cc1 (stereo not drawn),–
158,22 nM,–,Cc1ccc(N2C(=O)C(O)=C(C(=O)C(C)(C)C)C2C2CCCCC2)cc1 (stereo not drawn),Ki ([1]; read-out: pKi (converted)): 155 nM
81,56 nM,–,CC(=O)C1=C(O)C(=O)N(c2ccc(C)cc2)C1C1CCCCC1 (stereo not drawn),–
66,168 nM,–,CCc1ccc(N2C(=O)C(O)=C(C(C)=O)C2C2CCCCC2)cc1 (stereo not drawn),Ki ([1]; read-out: pKi (converted)): 64.6 nM
144,29 nM,–,CCCC(=O)C1=C(O)C(=O)N(c2ccc(C)cc2)C1C1CCCCC1 (stereo not drawn),Ki ([1]; read-out: pKi (converted)): 138 nM
–,–,45,CC(=O)C1=C(O)C(=O)N(c2ccccc2)C1C1CCCCC1 (stereo not drawn),inhibition [9]: 42%
265,500 nM,–,CC(=O)C1=C(O)C(=O)N(c2cccc(C)c2)C1C1CCCCC1 (stereo not drawn),–
57,47.9 nM and 49 nM,–,CC(=O)C1=C(O)C(=O)N(c2ccc(C)c(F)c2)C1C1CCCCC1 (stereo not drawn),–
160,18.2 nM and 19 nM,–,Cc1ccc(N2C(=O)C(O)=C(C(=O)C3CC3)C2C2CCCCC2)cc1 (stereo not drawn),–
239,525 nM and 541 nM,–,CC(=O)C1=C(O)C(=O)N(c2cccc(Cl)c2)C1C1CCCCC1 (stereo not drawn),–
96,56 nM,–,CC(=O)C1=C(O)C(=O)N(c2ccc(C)cc2)C1C1CCCCCC1 (stereo not drawn),–
37,27.5 nM and 29 nM,–,CC(=O)C1=C(O)C(=O)N(c2ccc(C)cc2F)C1C1CCCCC1 (stereo not drawn),–
92,138 nM and 144 nM,–,CC(=O)C1=C(O)C(=O)N(c2ccc(C(F)(F)F)cc2)C1C1CCCCC1 (stereo not drawn),–
–,–,47,CC(=O)C1=C(O)C(=O)N(c2cccc(F)c2)C1C1CCCCC1 (stereo not drawn),inhibition [9]: 44%
104,30 nM,–,CCC(=O)C1=C(O)C(=O)N(c2ccc(C)cc2)C1C1CCCCC1 (stereo not drawn),–
305,–,–,CC(=O)C1=C(O)C(=O)N(c2cccc(C(F)(F)F)c2)C1C1CCCCC1 (stereo not drawn),Ki ([1]; read-out: pKi (converted)): 288 nM; inhibition [9]: 25%
–,200 nM,31,CCOC(=O)C1=C(O)C(=O)N(c2ccc(C)cc2)C1C1CCCCC1 (stereo not drawn),–
17,24 nM,–,CC(=O)C1=C(O)C(=O)N(c2ccc(Br)cc2)C1C1CCCCC1 (stereo not drawn),–
